Activity calls are given as the source filed them. The calls are words filed in the database; no cut-off is given here.
Assays:
Mus musculus [1] = assay: Analgesic activity against acetic acid induced writhing test in mouse after peroral administration; type: functional
Rattus norvegicus [2] = assay: Antiinflammatory activity against carrageenan-induced foot edema in rat after oral administration of 20 mg/kg; IA=Inactive; type: functional, organism-based; design: dose 20 mg/kg
Rattus norvegicus [3] = assay: Anti-arthritis activity against adjuvant-induced arthritis in rats after peroral administration; type: functional
In short: (§1)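 Groups of five male Lewis rats, 40–50 days old, given intraplantar injection in right hind paw of 0.6 mg Mycobacterium butyricum in 0.1 mL Bayol 55. Drug given in food from adjuvant day to day 17. Injected and noninjected hind paw volumes measured day 17 against normal controls. ED50 by least-squares curve fitting or Litchfield–Wilcoxon probit.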

Rattus norvegicus [4] = species: Rattus norvegicus; assay: Antiarthritis activity against adjuvant-induced arthritis in rats; type: functional; in short: as §1
Rattus norvegicus [5] = assay: Antiinflammatory activity against carrageenan-induced foot edema in rat after peroral administration at 25 mg/kg; IA=Inactive; type: functional, organism-based; design: dose 25 mg/kg
[6] = target: T1, Polyunsaturated fatty acid 5-lipoxygenase (Rattus norvegicus, UniProt P12527); assay: Inhibition of 5-lipoxygenase from rat peritoneal neutrophils in vitro
T1 sequence (P12527 whole entry): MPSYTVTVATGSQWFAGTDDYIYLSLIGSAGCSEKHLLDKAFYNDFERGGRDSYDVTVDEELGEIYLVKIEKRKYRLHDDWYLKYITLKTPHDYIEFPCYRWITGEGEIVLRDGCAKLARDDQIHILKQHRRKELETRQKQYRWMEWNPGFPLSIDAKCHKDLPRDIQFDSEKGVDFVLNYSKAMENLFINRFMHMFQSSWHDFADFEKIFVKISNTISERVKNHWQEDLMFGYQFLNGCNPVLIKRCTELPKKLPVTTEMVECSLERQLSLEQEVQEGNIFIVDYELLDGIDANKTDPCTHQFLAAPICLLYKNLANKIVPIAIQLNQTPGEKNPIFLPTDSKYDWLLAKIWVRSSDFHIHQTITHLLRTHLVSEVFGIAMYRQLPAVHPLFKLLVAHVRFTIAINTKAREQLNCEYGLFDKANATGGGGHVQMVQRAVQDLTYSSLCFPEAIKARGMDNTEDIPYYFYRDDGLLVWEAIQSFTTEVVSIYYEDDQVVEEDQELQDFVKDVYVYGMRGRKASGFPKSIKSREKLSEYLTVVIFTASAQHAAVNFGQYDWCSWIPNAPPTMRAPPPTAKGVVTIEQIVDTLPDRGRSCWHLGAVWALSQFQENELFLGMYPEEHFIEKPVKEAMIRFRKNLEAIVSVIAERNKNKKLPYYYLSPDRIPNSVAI

Rattus norvegicus [7] = assay: Ulcerogenic effect after oral administration (intestinal ulcer); type: functional
In short: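 Nonfasted male rats (150–180 g) killed 24 h after oral dosing, and intestinal ulcers scored. Ulceration index = (mean degree × rats with ulcers / rats) × 100. ED100 (index 100) determined graphically.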

Rattus norvegicus [8] = assay: Ulcerogenic effect after oral administration (gastric ulcer); type: functional
In short: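 Groups of eight female rats (120–150 g), fasted 24 h, dosed orally; killed 7 h later and stomachs scored. Ulceration index = (mean ulcer degree × rats with ulcers / number of rats) × 100, ulcers being scores above 0.5. ED100 (index 100, max 300) read graphically.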

Rattus norvegicus [9] = assay: Antiinflammatory activity against carrageenan-induced foot edema in rat after peroral administration; type: functional; conditions: po
In short: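 Groups of eight male Sprague-Dawley rats (150–180 g) dosed orally at the time of subplantar injection of 0.5 mg carrageenin. Paw volume difference measured before and 5 h after injection. Expressed as ED40, estimated graphically or by Litchfield–Wilcoxon probit analysis.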

Mus musculus [10] = assay: Analgesic activity against acetic acid induced writhing test in mouse after peroral administration at 100 mg/kg; IA=Inactive; type: functional, organism-based; design: dose 100 mg/kg
In short: (§2)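 Female mice (20–22 g), groups of 10, fasted 7 h; drug given orally 30 min before intraperitoneal injection of 0.2 mL 1% aqueous acetic acid. Stretching/writhing movements counted from minute 5 to 20 after irritant.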

Mus musculus [11] = assay: Analgesic activity against acetic acid induced writhing test in mouse administered po at 100 mg/kg; IA=Inactive; type: functional, organism-based; design: dose 100 mg/kg; in short: as §2
Cyclooxygenase = target: T2, Cyclooxygenase (Bos taurus, UniProt O62664+O62698); assay: Inhibition of bovine Prostaglandin G/H synthase in seminal vesicle microsomes in vitro
T2 sequence (O62664 whole entry): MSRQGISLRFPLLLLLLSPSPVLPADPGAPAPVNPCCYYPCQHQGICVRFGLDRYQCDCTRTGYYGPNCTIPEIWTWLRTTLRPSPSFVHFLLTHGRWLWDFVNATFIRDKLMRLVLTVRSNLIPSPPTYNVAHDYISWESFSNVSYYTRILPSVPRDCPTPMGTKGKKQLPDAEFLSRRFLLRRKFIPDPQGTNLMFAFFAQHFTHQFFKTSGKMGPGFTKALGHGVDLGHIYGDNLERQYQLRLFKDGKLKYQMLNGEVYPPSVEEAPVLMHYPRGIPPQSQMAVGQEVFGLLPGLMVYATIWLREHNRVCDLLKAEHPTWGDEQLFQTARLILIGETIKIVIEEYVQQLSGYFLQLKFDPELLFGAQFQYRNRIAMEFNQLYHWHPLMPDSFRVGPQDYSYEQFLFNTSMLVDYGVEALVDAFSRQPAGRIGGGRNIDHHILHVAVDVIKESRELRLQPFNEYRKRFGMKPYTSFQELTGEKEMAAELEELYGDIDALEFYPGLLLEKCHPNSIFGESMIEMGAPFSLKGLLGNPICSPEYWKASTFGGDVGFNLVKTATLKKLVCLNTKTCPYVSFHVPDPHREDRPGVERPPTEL
T2 sequence (O62698 whole entry): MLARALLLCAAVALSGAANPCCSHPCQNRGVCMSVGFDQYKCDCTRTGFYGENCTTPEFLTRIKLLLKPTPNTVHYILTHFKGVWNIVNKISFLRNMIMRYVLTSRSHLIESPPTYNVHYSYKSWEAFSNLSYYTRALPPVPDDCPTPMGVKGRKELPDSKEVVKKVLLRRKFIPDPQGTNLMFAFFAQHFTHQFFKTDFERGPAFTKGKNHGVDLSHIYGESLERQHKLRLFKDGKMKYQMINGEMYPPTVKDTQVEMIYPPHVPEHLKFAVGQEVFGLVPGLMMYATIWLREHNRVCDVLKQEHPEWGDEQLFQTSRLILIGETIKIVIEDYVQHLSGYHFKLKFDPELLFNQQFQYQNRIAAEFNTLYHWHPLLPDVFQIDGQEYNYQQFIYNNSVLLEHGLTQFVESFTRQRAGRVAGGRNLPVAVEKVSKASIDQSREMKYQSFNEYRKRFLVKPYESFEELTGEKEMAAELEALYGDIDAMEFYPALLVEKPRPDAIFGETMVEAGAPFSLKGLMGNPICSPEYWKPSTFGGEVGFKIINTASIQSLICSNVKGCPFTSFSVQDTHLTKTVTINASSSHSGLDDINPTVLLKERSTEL

[12] = Mus musculus, po, read-out: ED50
[13] = Rattus norvegicus, po, read-out: ED50

SMILES	ED50 (Mus musculus [1]; [12])	ED50 (Rattus norvegicus [3]; [13])	also measured
O=C(Nc1nccs1)c1c(Cc2ccccc2)nc2c(C(F)(F)F)cccc2c1O	40 mg/kg	–	ED50 (Rattus norvegicus [2]): inactive
CCCCc1nc2c(C(F)(F)F)cccc2c(O)c1C(=O)Nc1nccs1	50 mg/kg	–	ED50 (Rattus norvegicus [2]): inactive
CC(O)c1nc2ccccc2c(O)c1C(=O)Nc1nccs1 (configuration not stated)	> 100 mg/kg	> 5 mg/kg	–
CC(C)[C@H](N)c1nc2c(C(F)(F)F)cccc2c(O)c1C(=O)Nc1nccs1	> 100 mg/kg	≥ 5 mg/kg	–
CCC(O)c1nc2c(C(F)(F)F)cccc2c(O)c1C(=O)Nc1nccs1 (stereo in doubt; 91)	–	–	ED50 (Rattus norvegicus [3]): 0.5 mg/kg; ED50 (Mus musculus [1]): 1.8 mg/kg
CCC(OC(=O)c1ccccc1)c1nc2c(C(F)(F)F)cccc2c(O)c1C(=O)Nc1nccs1 (configuration not stated)	> 100 mg/kg	> 5 mg/kg	–
CCC(OC(=O)/C=C/c1ccccc1)c1nc2c(C(F)(F)F)cccc2c(O)c1C(=O)Nc1nccs1 (configuration not stated)	> 100 mg/kg	10 mg/kg	–
CC(O)c1nc2c(C(F)(F)F)cccc2c(O)c1C(=O)Nc1nccs1 (configuration not stated)	1.2 mg/kg	–	ED50 (Rattus norvegicus [4]): ≥ 5 mg/kg
CCC(O)c1nc2c(C(F)(F)F)cccc2c(O)c1C(=O)Nc1nccs1 (stereo in doubt; 90)	–	–	ED50 (Rattus norvegicus [3]): >5 mg/kg; ED50 (Mus musculus [1]): >20 mg/kg
O=C(Nc1nccs1)c1c(-c2ccccc2)nc2c(C(F)(F)F)cccc2c1O	50 mg/kg	–	ED50 (Rattus norvegicus [2]): inactive
O=C(Nc1nccs1)c1c(CCl)nc2c(C(F)(F)F)cccc2c1O	25 mg/kg	–	ED50 (Rattus norvegicus [5]): inactive
CC(C)C(O)c1nc2c(C(F)(F)F)cccc2c(O)c1C(=O)Nc1ccccn1 (configuration not stated)	> 50 mg/kg	5 mg/kg	–
CCC(=O)OC(c1nc2c(C(F)(F)F)cccc2c(O)c1C(=O)Nc1nccs1)C(C)C (configuration not stated)	> 100 mg/kg	≥ 5 mg/kg	–
CCCC(=O)OC(CC)c1nc2c(C(F)(F)F)cccc2c(O)c1C(=O)Nc1nccs1 (configuration not stated)	4 mg/kg	1.3 mg/kg	–
CN1C(C(=O)Nc2ccccn2)=C(O)c2ccccc2S1(=O)=O [PIROXICAM]	3.3 mg/kg	0.8 mg/kg	IC50 [6]: > 100 µM; ED100 (Rattus norvegicus [7]): 20 mg/kg; ED100 (Rattus norvegicus [8]): 9 mg/kg; ED40 (Rattus norvegicus [9]): 8 mg/kg
CCC(=O)OC(CC)c1nc2c(C(F)(F)F)cccc2c(O)c1C(=O)Nc1nccs1 (stereo in doubt; 104)	–	–	ED50 (Rattus norvegicus [3]): 0.6 mg/kg; ED50 (Mus musculus [1]): 15 mg/kg
CCC(=O)OC(CC)c1nc2c(C(F)(F)F)cccc2c(O)c1C(=O)Nc1ccccn1 (configuration not stated)	–	> 5 mg/kg	ED50 (Mus musculus [10]): inactive
C[C@H](N)c1nc2c(C(F)(F)F)cccc2c(O)c1C(=O)Nc1nccs1	30 mg/kg	7 mg/kg	–
O=C(Nc1nccs1)c1c(C(Cl)Cl)nc2c(F)cccc2c1O	25 mg/kg	–	ED50 (Rattus norvegicus [5]): inactive
CCC(OC(C)=O)c1nc2c(C(F)(F)F)cccc2c(O)c1C(=O)Nc1nccs1 (configuration not stated)	–	4 mg/kg	ED50 (Mus musculus [11]): inactive
CCCC(O)c1nc2c(C(F)(F)F)cccc2c(O)c1C(=O)Nc1nccs1 (configuration not stated)	20 mg/kg	–	ED50 (Rattus norvegicus [4]): ≥ 20 mg/kg
CCC(OC(=O)c1cccnc1)c1nc2c(C(F)(F)F)cccc2c(O)c1C(=O)Nc1nccs1 (configuration not stated)	> 20 mg/kg	> 1 mg/kg	–

SMILES	ED50 (Mus musculus [1]; [12])	ED50 (Rattus norvegicus [3]; [13])	also measured
CCCCCCCCCCCC(=O)OC(CC)c1nc2c(C(F)(F)F)cccc2c(O)c1C(=O)Nc1nccs1 (configuration not stated)	–	> 5 mg/kg	ED50 (Mus musculus [10]): inactive
CCC(O)c1nc2c(C(F)(F)F)cccc2c(O)c1C(=O)Nc1ccccn1 (configuration not stated)	20 mg/kg	≥ 15 mg/kg	–
O=C(Nc1nccs1)c1c(C(Cl)Cl)nc2c(Cl)cccc2c1O	25 mg/kg	–	ED50 (Rattus norvegicus [5]): inactive
CCC(=O)OC(CC)c1nc2c(C(F)(F)F)cccc2c(O)c1C(=O)Nc1nccs1 (stereo in doubt; 103)	–	–	ED50 (Rattus norvegicus [3]): >5 mg/kg; ED50 (Mus musculus [1]): >50 mg/kg
CC[C@H](NC(C)=O)c1nc2c(C(F)(F)F)cccc2c(O)c1C(=O)Nc1nccs1	5 mg/kg	1.5 mg/kg	–
O=C(Nc1ncco1)c1c(C(Cl)Cl)nc2c(C(F)(F)F)cccc2c1O	> 25 mg/kg	–	ED50 (Rattus norvegicus [5]): inactive
O=C(Nc1nc2ccccc2s1)c1c(C(Cl)Cl)nc2c(C(F)(F)F)cccc2c1O	> 25 mg/kg	–	ED50 (Rattus norvegicus [5]): inactive
CC(=O)OC(c1nc2c(C(F)(F)F)cccc2c(O)c1C(=O)Nc1nccs1)C(C)C (configuration not stated)	> 100 mg/kg	≥ 5 mg/kg	–
Cn1ccnc1NC(=O)c1c(C(Cl)Cl)nc2c(C(F)(F)F)cccc2c1O	> 25 mg/kg	–	ED50 (Rattus norvegicus [5]): inactive
CC(C)C(O)c1nc2c(C(F)(F)F)cccc2c(O)c1C(=O)Nc1nccs1 (configuration not stated)	20 mg/kg	–	ED50 (Rattus norvegicus [4]): 0.4 mg/kg
O=C(NC1=NCCS1)c1cnc2c(C(F)(F)F)cccc2c1O	15 mg/kg	–	–
CCC(OC(=O)C(C)(C)C)c1nc2c(C(F)(F)F)cccc2c(O)c1C(=O)Nc1nccs1 (configuration not stated)	–	15 mg/kg	–
O=C(Nc1nccs1)c1c(C(Cl)Cl)nc2c(C(F)(F)F)cccc2c1O	1.1 mg/kg	48 mg/kg	IC50 [6]: 2 µM; ED100 (Rattus norvegicus [7]): >500 mg/kg; IC50 (Cyclooxygenase): 1.8 µM; ED100 (Rattus norvegicus [8]): 270 mg/kg; ED40 (Rattus norvegicus [9]): > 100 mg/kg
O=C(Nc1nccs1)c1c(C(F)(F)F)nc2c([S+]([O-])C(F)(F)F)cccc2c1O (configuration not stated)	20 mg/kg	–	–
O=C(Nc1nccs1)c1cnc2ccc(Cl)cc2c1O	50 mg/kg	–	–
O=C(Nc1nccs1)c1c(C(F)(F)F)nc2c(SC(F)(F)F)cccc2c1O	4 mg/kg	–	–
CCC(O)c1nc2c(C(F)(F)F)cccc2c(O)c1C(=O)Nc1nccs1 (stereo in doubt; 89)	–	–	IC50 [6]: 1.1 µM; ED50 (Rattus norvegicus [4]): 2 mg/kg; ED50 (Rattus norvegicus [3]): 1.6 mg/kg; IC50 (Cyclooxygenase): 0.2 µM; ED100 (Rattus norvegicus [8]): 12 mg/kg; ED40 (Rattus norvegicus [9]): 5 mg/kg; ED50 (Mus musculus [1]): 3 mg/kg
CC(C)c1ccc2ncc(C(=O)Nc3nccs3)c(O)c2c1	25 mg/kg	–	–
CCC(=O)OC(c1nc2c(C(F)(F)F)cccc2c(O)c1C(=O)Nc1ccccn1)C(C)C (configuration not stated)	–	5 mg/kg	ED50 (Mus musculus [11]): inactive
CCc1nc2c(C(F)(F)F)cccc2c(O)c1C(=O)Nc1ccccn1	18 mg/kg	–	–
CCCc1nc2c(C(F)(F)F)cccc2c(O)c1C(=O)Nc1nccs1	15 mg/kg	–	–
